Measurements collected from several papers.
Protocols differ between the studies behind these lines. pEC50, pIC50: −log10 of the molar value.
Effect on: cell growth or viability

SMILES | cell line | assay | conditions | quantity | value
CC(=O)Nc1ccc(/C(C)=N/N=c2\sc(C(C)=O)nn2-c2ccc(C)cc2)cc1 | MCF7 | MTT | 5 µM | viability | 21.2%
C=C(F)C(=O)N1CCN(c2nc(OC[C@@H]3CCCN3C)nc3c2CCN(c2cccc4cccc(Cl)c24)C3)C[C@@H]1CC#N | SW-620 | ATP luminescence | 3D culture | pIC50 | < 6.00
CCOC(=O)c1nn(-c2cccc(Cl)c2)/c(=N/N=C(\C)c2ccc(NC(=O)c3ccc(Cl)cc3)cc2)s1 | MCF7 | MTT | 5 µM | viability | 3.67%
Cc1noc2c1-c1ccccc1C(c1ccc(Cl)cc1)=N[C@H]2CC(N)=O | NOMO-1 | ATP luminescence | 72 h | pIC50 | 6.41
C=CC(=O)N1CCN(c2nc(=O)n(-c3c(C)ccnc3C(C)C)c3nc(-c4c(O)cccc4F)c(F)cc23)[C@@H](C)C1 | NCI-H441 | ATP luminescence |  | pIC50 | < 5.00
C=CC(=O)NC1CCN(c2ncc3ncnc(Nc4ccc(Oc5ccc6c(c5)ncn6C)c(C)c4)c3n2)CC1 | NCI-H441 |  |  | pEC50 | 6.16
CCOC(=O)c1nn(-c2cccc(Cl)c2)/c(=N/N=C(\C)c2ccc(NC(=O)c3ccccc3)cc2)s1 | MCF7 | MTT | 10 µM | viability | 2.41%
COc1ccc(CNC[C@](O)(COCc2ccc(F)cc2)[C@@H]2CC[C@@H](C)C[C@H]2OCc2ccc(F)cc2)cc1 | MCF7 | MTT | 30 µM, 72 h | inhibition | 98.4%
COc1cc2c3c(n(CCCNCCO)c(=O)c2cc1OC)-c1nc2c(cc1C3=O)OCO2 | THP-1 | MTS | 72 h | pIC50 | 6.52
COc1ccccc1CNC[C@@](C)(O)[C@@H]1CC[C@@H](C)C[C@H]1OCc1ccccc1 | MCF7 | MTT | 30 µM, 72 h | inhibition | 98.1%
CC1(C)CCC2(CC1)N[C@@H](C(=O)N[C@@H]1CC[C@@H](C(N)=O)OC1)[C@H](c1ccnc(Cl)c1F)[C@]21C(=O)Nc2cc(Cl)ccc21 | SJSA-1 | resazurin | 72 h | GI50 | 75 nM
COc1cc2c3c(n(CCCn4ccnc4)c(=O)c2cc1OC)-c1nc2c(cc1C3=O)OCO2 | AMO1 | MTS | 72 h | pIC50 | 6.09
Cc1c(C(=O)O)ccc2c3n(nc12)[C@@H]1[C@H](C3)N(CC2CC2)[C@@]2(C(=O)Nc3cc(Cl)ccc32)[C@H]1c1cccc(Cl)c1F | A204 | resazurin |  | GI50 | 6 nM
CC(=O)c1nn(-c2ccc(C)cc2)/c(=N/N=C(\C)c2ccc(NC(=O)c3ccccc3)cc2)s1 | MCF7 | MTT | 1.25 µM | viability | 5.3%
C[C@@H]1CC[C@@H]([C@](O)(CNCc2ccc(F)cc2)COCc2ccc(F)cc2)[C@H](OCc2ccc(F)cc2)C1 | MCF7 | MTT | 30 µM, 72 h | inhibition | 97.2%
COc1cc2c3c(n(CCCN4CCOCC4)c(=O)c2cc1OC)-c1nc2c(cc1C3=O)OCO2 | THP-1 | MTS | 72 h | pIC50 | 5.88
O=C(C=Cc1ccccc1)Nc1ccc(Oc2nnc(-c3ccc(Cl)cc3)c3ccccc23)cc1 | MCF7 | MTT | 10 µM | cell death | 91.9%

SMILES | cell line | assay | conditions | quantity | value
O=C(NO)c1ccc(CNc2nc3cccc(-c4ccc5c(c4)OCO5)n3n2)cc1 | SW-620 | SRB |  | GI50 | 450 nM
C[C@@H]1CC[C@@H]([C@](C)(O)Cn2cnc3ccccc32)[C@H](OCc2ccccc2)C1 | MCF7 | MTT | 30 µM, 72 h | inhibition | 98.3%
CC(=NNC(=O)c1ccccc1O)c1ccc(Nc2nnc(-c3ccc(Cl)cc3)c3ccccc23)cc1 | MCF7 | MTT | 1.25 µM, 24 h | viability | 90.3%
CCN1[C@@H](C(=O)NC23CCC(C(=O)O)(CC2)CC3)[C@H](c2cccc(Cl)c2F)[C@]2(C(=O)Nc3cc(Cl)ccc32)C12CCCCC2 | SJSA-1 | resazurin | 72 h | GI50 | 89 nM
C[C@@H]1CC[C@@H]([C@](C)(O)CNCc2cccc(F)c2)[C@H](OCc2ccccc2)C1 | MCF7 | MTT | 30 µM, 72 h | inhibition | 95.6%
CC(=NNC(N)=S)c1ccc(Nc2nnc(-c3ccc(Cl)cc3)c3ccccc23)cc1 | MCF7 | MTT | 0.625 µM, 24 h | viability | 4.56%
CCNCCCn1c2c(c3cc(OC)c(OC)cc3c1=O)C(=O)c1cc3c(nc1-2)OCO3 | AMO1 | MTS | 72 h | pIC50 | 6.74
CC(=NNC(=O)c1ccc(N)cc1)c1ccc(Nc2nnc(-c3ccc(Cl)cc3)c3ccccc23)cc1 | MCF7 | MTT | 1.25 µM | cell death | 85.9%
COc1cc2c3c(n(CCCNC(C)C)c(=O)c2cc1OC)-c1nc2c(cc1C3=O)OCO2 | AMO1 | MTS | 72 h | pIC50 | 6.50
CC(=NNC(=O)c1ccccc1Br)c1ccc(Nc2nnc(-c3ccc(Cl)cc3)c3ccccc23)cc1 | MCF7 | MTT | 1.25 µM, 24 h | viability | 31.3%
C[C@@H]1CC[C@@H]([C@@](O)(CNCc2cccc3ccccc23)COCc2ccccc2)[C@H](OCc2ccccc2)C1 | MCF7 | MTT | 30 µM, 72 h | inhibition | 90.7%
O=C(Nc1ccc(Oc2nnc(-c3ccc(Cl)cc3)c3ccccc23)cc1)c1cccc([N+](=O)[O-])c1 | MCF7 | MTT | 2.5 µM, 24 h | viability | 4.87%
C[C@@H]1CC[C@@H]([C@@](O)(CNCc2ccccc2)COCc2ccc(F)cc2)[C@H](OCc2ccc(F)cc2)C1 | MCF7 | MTT | 30 µM, 72 h | inhibition | 100%
CC(=NNC(=O)c1ccccc1Cl)c1ccc(Nc2nnc(-c3ccc(Cl)cc3)c3ccccc23)cc1 | MCF7 | MTT | 5 µM, 24 h | viability | 8.28%
CC(=O)c1nn(-c2ccccc2Cl)/c(=N/N=C(\C)c2ccc(NC(=O)c3ccccc3)cc2)s1 | MCF7 | MTT | 2.5 µM | viability | 6.21%
C[C@@H]1CC[C@@H]([C@](O)(CNCc2ccccc2)COCc2ccccc2)[C@H](OCc2ccccc2)C1 | MCF7 | MTT | 30 µM, 72 h | inhibition | 83.2%
CC(=O)Nc1ccc(Oc2nnc(-c3ccc(Cl)cc3)c3ccccc23)cc1 | MCF7 | MTT | 2.5 µM | cell death | 94.2%
